Active and inactive are the calls of the source. The rule behind the calls is not given here.
Key:
[1] = target: T1, Extracellular calcium-sensing receptor (Homo sapiens, UniProt P41180); test: Positive allosteric modulation of human CaSR expressed in CHO cells assessed as increase in intracellular calcium level after 5 hrs by luciferase reporter gene assay; type: functional, cell-based
T1 sequence (P41180 whole entry): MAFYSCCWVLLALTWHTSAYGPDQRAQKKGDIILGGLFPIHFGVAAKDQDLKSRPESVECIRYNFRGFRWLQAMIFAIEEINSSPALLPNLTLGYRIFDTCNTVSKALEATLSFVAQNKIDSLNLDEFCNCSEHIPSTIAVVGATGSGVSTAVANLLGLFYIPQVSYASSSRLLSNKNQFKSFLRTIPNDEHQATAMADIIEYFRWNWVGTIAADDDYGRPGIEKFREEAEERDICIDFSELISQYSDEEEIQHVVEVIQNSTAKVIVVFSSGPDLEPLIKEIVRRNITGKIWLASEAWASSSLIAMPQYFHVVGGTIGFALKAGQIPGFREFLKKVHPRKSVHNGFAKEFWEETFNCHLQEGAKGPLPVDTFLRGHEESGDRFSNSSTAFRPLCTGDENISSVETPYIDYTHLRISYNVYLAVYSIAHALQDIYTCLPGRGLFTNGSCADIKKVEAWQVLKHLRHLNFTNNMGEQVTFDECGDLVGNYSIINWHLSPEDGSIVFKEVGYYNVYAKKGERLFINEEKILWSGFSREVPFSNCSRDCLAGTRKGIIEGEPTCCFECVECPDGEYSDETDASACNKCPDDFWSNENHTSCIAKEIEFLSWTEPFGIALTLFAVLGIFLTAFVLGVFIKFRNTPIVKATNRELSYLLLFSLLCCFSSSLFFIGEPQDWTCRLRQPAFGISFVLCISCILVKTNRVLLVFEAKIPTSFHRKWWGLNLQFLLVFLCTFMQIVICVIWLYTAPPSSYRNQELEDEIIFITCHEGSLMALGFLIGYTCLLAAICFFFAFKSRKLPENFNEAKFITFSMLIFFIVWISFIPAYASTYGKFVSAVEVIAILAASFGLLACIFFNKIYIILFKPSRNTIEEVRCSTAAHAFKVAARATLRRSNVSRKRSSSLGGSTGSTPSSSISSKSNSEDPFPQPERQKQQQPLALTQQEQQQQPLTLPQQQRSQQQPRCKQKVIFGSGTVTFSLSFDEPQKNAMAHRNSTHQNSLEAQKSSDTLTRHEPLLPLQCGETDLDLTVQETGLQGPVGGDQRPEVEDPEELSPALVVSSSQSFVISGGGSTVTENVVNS
How it was run: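 CHO cells stably transfected with human CaSR and a luciferase reporter (clone ET8-5-5) were seeded at 50K/well, grown 24 h, then serum-starved overnight. Cells were exposed for 5 h at 37 °C to compound dilutions crossed with a CaCl2 range, in HEPES pH 7.4 buffer with 0.3 mM CaCl2 baseline. Luminescence was read. EC50 was taken at 2 mM calcium, n ≥ 1.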

[2] = Aqueous solubility of the compound at pH 2; type: physicochemical
How it was run: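 Aqueous solubility measured at pH 2.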

Rattus norvegicus [3] = test: Antihyperparathyroidism activity in Sprague-Dawley rat chronic renal failure model assessed as decrease in serum PTH level at 10 mg/kg, po after 24 hrs relative to vehicle-treated control; type: functional; parameters: scale not given: the % may be the effect or the level left
How it was run: (§1)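 One week later each received one oral gavage of 10 mg/kg in 0.5% methylcellulose (5 mL/kg), or vehicle alone. Rats were fasted 24 h before decapitation at 2, 6 or 24 h. Serum PTH was measured by rat IRMA, and Ca and P by chemistry analyzer. n = 9–12, ANOVA/t-test against CRF vehicle.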

Rattus norvegicus [4] = test: Toxicity in Sprague-Dawley rat chronic renal failure model assessed as decrease in serum calcium level at 10 mg/kg/day, po administered for 2 months measured 24 hrs post last dose relative to vehicle-treated control; type: organism-based; parameters: route oral; conditions: in vivo
How it was run: (§2)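 Male Sprague–Dawley rats with 5/6 nephrectomy were dosed orally once daily at 10 or 30 mg/kg/day in 0.5% methylcellulose (5 mL/kg), or given vehicle. Dosing ran about 2 months, starting after a post-surgery untreated period. Rats were fasted and killed by decapitation 24 h after the last dose. Serum PTH was measured by rat IRMA and Ca by chemistry analyzer. n = 6–10, compared with CRF vehicle.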

Rattus norvegicus [5] = test: Toxicity in Sprague-Dawley rat chronic renal failure model assessed as decrease in serum calcium level at 10 mg/kg/day, po administered for 2 months measured 24 hrs post last dose (reference value: 4%); type: organism-based; parameters: route oral; scale not given: the % may be the effect or the level left; conditions: in vivo, 30 mg/kg, in the assay text read “at 30 mg/kg/day” for “at 10 mg/kg/day”; how it was run: as §2
Rattus norvegicus [6] = test: Toxicity in Sprague-Dawley rat chronic renal failure model assessed as aortic calcification at 10 to 30 mg/kg/day, po administered for 2 months measured 24 hrs post last dose by histological analysis; type: organism-based, Aorta; parameters: route oral; conditions: in vivo
How it was run: (§3)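 After an untreated interval, they were gavaged once daily with the dihydrochloride salt in 0.5% methylcellulose, or with vehicle at 5 mL/kg. Mortality and side effects were monitored during treatment. Rats were fasted 24 h, then decapitated, and the aorta was examined histologically for calcification.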

[7] = Metabolic stability in serum (unknown origin) at pH 2 to 12; type: ADME
Rattus norvegicus [8] = test: Clearance in Sprague-Dawley rat at 0.3 mg/kg, iv; type: ADME, organism-based; parameters: dose 0.3 mg/kg, route intravenous; conditions: in vivo
[9] = Metabolic stability in intestinal fluid (unknown origin) at pH 2 to 12; type: ADME; conditions: simulated gi fluid
Rattus norvegicus [10] = test: Toxicity in Sprague-Dawley rat chronic renal failure model assessed as decrease in serum calcium level at 10 mg/kg, po after 24 hrs; type: organism-based; parameters: dose 10 mg/kg, route oral; conditions: in vivo; how it was run: as §1
[11] = Clearance in Sprague-Dawley rat chronic renal failure model at 0.3 mg/kg, iv; type: ADME, organism-based; parameters: dose 0.3 mg/kg, route intravenous; conditions: in vivo
How it was run: (§4)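 Single intravenous dose of 0.3 mg/kg given to chronic renal failure rats. AUC, Cmax, clearance, volume of distribution and half-life were derived from the plasma exposure.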

[12] = AUC in Sprague-Dawley rat chronic renal failure model at 0.3 mg/kg, iv; type: ADME, organism-based; parameters: dose 0.3 mg/kg, route intravenous; conditions: in vivo; how it was run: as §4
Rattus norvegicus [13] = test: Antihyperparathyroidism activity in Sprague-Dawley rat chronic renal failure model assessed as decrease in serum PTH level at 10 mg/kg, po after 2 hrs relative to vehicle-treated control; type: functional; parameters: scale not given: the % may be the effect or the level left; how it was run: as §1
[14] = Cmax in Sprague-Dawley rat chronic renal failure model at 0.3 mg/kg, iv; type: ADME, organism-based; parameters: dose 0.3 mg/kg, route intravenous; conditions: in vivo; how it was run: as §4
Rattus norvegicus [15] = test: Toxicity in Sprague-Dawley rat chronic renal failure model assessed as mortality at 10 to 30 mg/kg/day, po administered for 2 months measured 24 hrs post last dose; type: organism-based; parameters: route oral; conditions: in vivo; how it was run: as §3
Rattus norvegicus [16] = test: Antihyperparathyroidism activity in Sprague-Dawley rat chronic renal failure model assessed as […] at 10 mg/kg/day, po administered for 2 months measured 24 hrs post last dose relative to vehicle-treated control; type: functional; how it was run: as §2
[17] = Half life in Sprague-Dawley rat chronic renal failure model at 0.3 mg/kg, iv; type: ADME, organism-based; parameters: dose 0.3 mg/kg, route intravenous; conditions: in vivo; how it was run: as §4
Rattus norvegicus [18] = test: Antihyperparathyroidism activity in Sprague-Dawley rat chronic renal failure model assessed as decrease in serum PTH level at 10 mg/kg, po after 6 hrs relative to vehicle-treated control; type: functional; parameters: scale not given: the % may be the effect or the level left; how it was run: as §1
Rattus norvegicus [19] = test: Toxicity in Sprague-Dawley rat chronic renal failure model assessed as side effects at 10 to 30 mg/kg/day, po administered for 2 months measured 24 hrs post last dose; type: organism-based; parameters: route oral; conditions: in vivo; how it was run: as §3
[20] = Volume of distribution in Sprague-Dawley rat chronic renal failure model at 0.3 mg/kg, iv; type: ADME, organism-based; parameters: dose 0.3 mg/kg, route intravenous; conditions: in vivo; how it was run: as §4
Rattus norvegicus [21] = test: Antihyperparathyroidism activity in Sprague-Dawley rat chronic renal failure model assessed as […] at 30 mg/kg/day, po administered for 2 months measured 24 hrs post last dose relative to vehicle-treated control; type: functional; how it was run: as §2
[22] = target: Voltage-gated inwardly rectifying potassium channel KCNH2 (Homo sapiens, UniProt Q12809); test: Inhibition of human ERG at 10 uM
Salmonella typhimurium = test: Genotoxicity in Salmonella typhimurium at 10 uM by Ames test; type: toxicity, organism-based; conditions: salmonella enterica subsp. enterica serovar typhimurium
Rattus norvegicus [23] = test: Antihyperparathyroidism activity in Sprague-Dawley rat chronic renal failure model assessed as increase in serum phosphorus level at 10 mg/kg, po after 24 hrs; type: functional, organism-based; parameters: dose 10 mg/kg; how it was run: as §1
[24] = target: T2, Extracellular calcium-sensing receptor (Homo sapiens) (UniProt P41180); test: Ratio of R-568 EC50 to compound EC50 for positive allosteric modulation of human CaSR
T2 sequence (whole entry): T1 sequence (P41180 whole entry)

Sequence of Voltage-gated inwardly rectifying potassium channel KCNH2 (Q12809 whole entry): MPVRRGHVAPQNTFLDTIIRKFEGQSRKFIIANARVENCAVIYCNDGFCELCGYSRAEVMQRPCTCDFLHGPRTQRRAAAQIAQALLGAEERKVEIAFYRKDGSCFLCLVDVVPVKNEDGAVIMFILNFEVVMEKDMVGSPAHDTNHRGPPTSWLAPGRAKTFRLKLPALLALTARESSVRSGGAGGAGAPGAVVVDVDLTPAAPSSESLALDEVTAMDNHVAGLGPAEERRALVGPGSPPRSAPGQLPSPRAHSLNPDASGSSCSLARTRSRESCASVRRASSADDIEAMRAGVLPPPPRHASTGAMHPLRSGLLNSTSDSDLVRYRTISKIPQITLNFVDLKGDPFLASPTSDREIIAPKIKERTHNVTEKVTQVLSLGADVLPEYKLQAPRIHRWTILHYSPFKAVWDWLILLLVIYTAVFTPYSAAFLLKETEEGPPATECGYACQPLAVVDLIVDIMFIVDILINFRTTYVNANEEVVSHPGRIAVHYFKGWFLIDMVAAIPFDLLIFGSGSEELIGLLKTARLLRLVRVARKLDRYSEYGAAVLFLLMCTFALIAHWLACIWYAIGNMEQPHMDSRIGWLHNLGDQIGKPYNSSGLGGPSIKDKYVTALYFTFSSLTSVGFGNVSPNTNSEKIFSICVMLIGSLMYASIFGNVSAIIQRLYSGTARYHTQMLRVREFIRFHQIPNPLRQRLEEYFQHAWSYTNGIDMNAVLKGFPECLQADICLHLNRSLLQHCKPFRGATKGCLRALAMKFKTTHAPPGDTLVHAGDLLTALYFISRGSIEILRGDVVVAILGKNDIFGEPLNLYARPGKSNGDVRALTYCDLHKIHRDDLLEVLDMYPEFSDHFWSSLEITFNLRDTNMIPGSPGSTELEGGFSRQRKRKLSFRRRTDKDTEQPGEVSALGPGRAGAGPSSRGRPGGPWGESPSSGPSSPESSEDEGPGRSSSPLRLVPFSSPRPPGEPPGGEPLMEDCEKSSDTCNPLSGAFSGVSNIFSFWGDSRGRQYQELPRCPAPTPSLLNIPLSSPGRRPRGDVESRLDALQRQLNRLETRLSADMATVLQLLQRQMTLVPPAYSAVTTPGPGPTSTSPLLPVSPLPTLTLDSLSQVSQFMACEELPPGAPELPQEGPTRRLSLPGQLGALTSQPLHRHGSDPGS

| Compound | EC50 [1] | other results |
| --- | --- | --- |
| COc1ccc2nc(NC(=O)N(CCC(c3ccccc3)c3ccccc3)CCN3CCOCC3)sc2c1 | 40 nM |  |
| CS(=O)(=O)Nc1ccc2nc(NC(=O)N(CCC(c3ccccc3)c3ccccc3)CCN3CCOCC3)sc2c1 | 30 nM |  |
| COc1cccc2sc(NC(=O)N(CCC(c3ccccc3)c3ccccc3)CCN3CCOCC3)nc12 | 30 nM |  |
| O=C(Nc1nc2c(Cl)cccc2s1)N(CCC(c1ccccc1)c1ccccc1)CCN1CCOCC1 | 20 nM |  |
| O=C(Nc1nc2ccc(OC(F)(F)F)cc2s1)N(CCC(c1ccccc1)c1ccccc1)CCN1CCOCC1 | 90 nM |  |
| Cc1noc(NC(=O)N(CCC(c2ccccc2)c2ccccc2)CCN2CCOCC2)c1C | 1700 nM |  |
| O=C(Nc1nc2cc(Cl)ccc2o1)N(CCC(c1ccccc1)c1ccccc1)CCN1CCOCC1 | 80 nM |  |
| Cc1cc(C)nc(NC(=O)N(CCC(c2ccccc2)c2ccccc2)CCN2CCOCC2)c1 | 80 nM |  |
| CS(=O)(=O)Nc1ccc2sc(NC(=O)N(CCC(c3ccccc3)c3ccccc3)CCN3CCOCC3)nc2c1 | 30 nM |  |
| O=C(Nc1nccs1)N(CCC(c1ccccc1)c1ccccc1)CCN1CCOCC1 | 300 nM |  |
| O=C(Nc1nc2ccccc2[nH]1)N(CCC(c1ccccc1)c1ccccc1)CCN1CCOCC1 | 60 nM |  |
| Cc1ccc2nc(NC(=O)N(CCC(c3ccccc3)c3ccccc3)CCN3CCOCC3)sc2c1 | 30 nM |  |
| CCOc1ccc2nc(NC(=O)N(CCC(c3ccccc3)c3ccccc3)CCN3CCOCC3)sc2c1 | 1000 nM |  |
| Cn1c(NC(=O)N(CCC(c2ccccc2)c2ccccc2)CCN2CCOCC2)nc2ccccc21 | 150 nM |  |
| O=C(Nc1cccnc1)N(CCC(c1ccccc1)c1ccccc1)CCN1CCOCC1 | 1000 nM |  |
| Cl.Cl.O=C(Nc1nc2ccccc2s1)N(CCC(c1ccccc1)c1ccccc1)CCN1CCOCC1 |  | solubility [2]: 300 µg/mL; Activity (Rattus norvegicus [3]): -49%; Activity (Rattus norvegicus [4]): Non-toxic; Activity (Rattus norvegicus [5]): 9%; Activity (Rattus norvegicus [6]): Non-toxic; Stability [7]: Stable; clearance (Rattus norvegicus [8]): 82.7 mL/min/kg; Stability [9]: Stable; Activity (Rattus norvegicus [10]): Non-toxic; clearance [11]: 30.8 mL/min/kg; AUC [12]: 162 ng·h/mL; Activity (Rattus norvegicus [13]): 95%; Cmax [14]: 546 ng/mL; Activity (Rattus norvegicus [15]): Non-toxic; Activity (Rattus norvegicus [16]): -76%; half-life [17]: 6.73 h; Activity (Rattus norvegicus [18]): -75%; Activity (Rattus norvegicus [19]): Non-toxic; Vd [20]: 5.17 L/kg; Activity (Rattus norvegicus [21]): -88% |

| Compound | EC50 [1] | other results |
| --- | --- | --- |
| O=C(Nc1nc2ccc(CO)cc2s1)N(CCC(c1ccccc1)c1ccccc1)CCN1CCOCC1 | 80 nM |  |
| O=C(Nc1nc2ccc(Cl)cc2s1)N(CCC(c1ccccc1)c1ccccc1)CCN1CCOCC1 | 60 nM |  |
| CN(C)CCNC(=O)c1ccc2nc(NC(=O)N(CCC(c3ccccc3)c3ccccc3)CCN3CCOCC3)sc2c1 | 200 nM |  |
| O=C(Nc1cnccn1)N(CCC(c1ccccc1)c1ccccc1)CCN1CCOCC1 | 450 nM |  |
| O=C(Nc1nc2ccccc2n1Cc1ccccc1)N(CCC(c1ccccc1)c1ccccc1)CCN1CCOCC1 | 300 nM |  |
| Cc1cc(NC(=O)N(CCC(c2ccccc2)c2ccccc2)CCN2CCOCC2)no1 | 200 nM |  |
| CS(=O)(=O)c1ccc2nc(NC(=O)N(CCC(c3ccccc3)c3ccccc3)CCN3CCOCC3)sc2c1 | 80 nM |  |
| COc1cc(C)nc(NC(=O)N(CCC(c2ccccc2)c2ccccc2)CCN2CCOCC2)n1 | 400 nM |  |
| O=C(O)c1ccc2nc(NC(=O)N(CCC(c3ccccc3)c3ccccc3)CCN3CCOCC3)sc2c1 | 100 nM |  |
| CCOC(=O)c1ccc2nc(NC(=O)N(CCC(c3ccccc3)c3ccccc3)CCN3CCOCC3)sc2c1 | 200 nM |  |
| COC(=O)c1sccc1NC(=O)N(CCC(c1ccccc1)c1ccccc1)CCN1CCOCC1 | 400 nM |  |
| O=C(Nc1nc2ccc(F)cc2s1)N(CCC(c1ccccc1)c1ccccc1)CCN1CCOCC1 | 200 nM |  |
| Cc1cccc2sc(NC(=O)N(CCC(c3ccccc3)c3ccccc3)CCN3CCOCC3)nc12 | 600 nM |  |
| O=C(Nc1nccc(-c2nccs2)n1)N(CCC(c1ccccc1)c1ccccc1)CCN1CCOCC1 | 200 nM |  |
| O=C(Nc1nc2ccccc2s1)N(CCC(c1ccccc1)c1ccccc1)CCN1CCOCC1 [listing 1 of 2 here] | 20 nM | inhibition (INH) [22]: Active; Activity (Salmonella typhimurium): Non-toxic |
| O=C(Nc1nc2ccccc2s1)N(CCC(c1ccccc1)c1ccccc1)CCN1CCOCC1 [listing 2 of 2 here] |  | Activity (Rattus norvegicus [23]): Active; Ratio EC50 [24]: 4 |
